The list is not random: actives were taken first. Their share in the collection is about 4.1%.
APP 5'UTR act: activators of APP 5'UTR luciferase reporter, primary screen, SH-SY5Y cells; actives 1% (n = 190,000); SH-SY5Y APP 5'UTR luciferase reporter, luminescence; zero percent = DMSO vehicle wells; activation, % at 2 µM;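 active means activation above a set limit, based on mean plus 3 SD of controls, cut at about 140% in these data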
STAT1 activator: STAT1 signaling activators, primary screen, cell-based, HTS, luciferase reporter. NIH 3T3 STAT1-luciferase reporter, IFN-gamma, luminescence; 100% = IFN-gamma alone, no compound. activation (% of control), % at 5.5 µM. actives 2.6% (n = 200,000). AID 932, 2007;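 active means activation above the screen-wide mean activation plus 3 SD, cut at about 130% in these data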;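 further: raw ratio to IFN-gamma control signal so 100% means no change and 0% no light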
NF-kB expr up: activators of NF-kB expression in neurons, primary screen, cell-based, HTS; human neuronal cells, NF-kB reporter expression; stronger effect = higher value; fold change at 12.5 µM; actives 1.6% (n = 190,000); in the data active means fold change above about 3.3
FLuc inh counter: firefly luciferase enzyme inhibitors, primary screen, artefact control for luciferase-based inhibitor screens, biochemical, luminescence, ATPLite | Luciferin 4-monooxygenase (Photinus pyralis), P08659 | 10 min | inhibition, % at 10 µM | actives 1.5% (n = 200,000) | AID 1006, 2008;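 active means inhibition above about 50% when tested at 10 µM, limit read from the data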
FLuc stim CS: FLuc activators, initial screening, artefact control for FLuc-dependent activation tests, biochemical, ATPlite luminescence. ATPlite luciferase biochemical, 10 min; 0 = ATP-free wells, 1 = DMSO control. activation factor at 10 µM. 200,000 tested, under 10 active;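 active means luciferase activation factor, scaled between plate controls, of at least 2 with compound at 10 µM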
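Assay system: Luciferase/luciferin detection reagent, cell-free biochemical luciferase assay / Also added: ATP substrate / Schedule: 10 min at ambient temperature / Measured by: luminescence measurement of luciferase light output / Benchmarks: low control with PBS replacing ATP, high control enzyme plus ATP without compound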
* marks the source's active call; other numbers are inactive results.

SMILES	APP 5'UTR act	STAT1 activator	NF-kB expr up	FLuc inh counter	FLuc stim CS
O=C(/C(C=Nc1cc2c(oc1=O)CCCC2=O)=C(\O)c1ccccc1)c1ccccc1	30	149*	1.2	-6	1.1
Cc1nnc(NC(=O)c2ccco2)s1	5	103	1.2	-2	1
CC(=O)N(/N=C1\Sc2ccccc2C1=O)c1ccccc1C	131	124	5*	4	1
CCC(=O)Nc1cccc(NC(=S)NC(=O)c2ccc(C)cc2)c1	107	145*	2.6	23	0.8
Cc1ccc(-c2cc(C(=O)NC3=NCCS3)c3ccccc3n2)cc1C	49	118	1	65*	0.3
O=C(Nc1ccc2c(c1)OCO2)c1cccs1	62	122	3.4*	36	0.6
Cc1ccccc1OCc1nc2c3cnn(C)c3ncn2n1	-15	141*	2.5	4	1
Brc1ccc(-c2noc(C3CCCCC3)n2)cc1	85	128	2	7	0.9
CN1C2C=C3C(C#N)=C(N)C(C#N)(C#N)[C@H](c4c(F)cccc4F)[C@H]3C1CC2 (stereo partly drawn)	-47	100	1.3	-4	1
Cc1nc(Sc2nnnn2C)c2c3c(sc2n1)CCC3	-7	86	12*	-9	1.1
CCN(CC)c1ccc(C=C2C(=O)OC(c3ccccc3)OC2=O)cc1 (stereo not drawn)	-6	104	1.1	-6	1.1
